Laboratory results reported in ChEMBL document CHEMBL4177753, “Structural Modification of Natural Product Ganomycin I Leading to Discovery of a α-Glucosidase and HMG-CoA Reductase Dual Inhibitor Improving Obesity and Metabolic Dysfunction in Vivo” (J Med Chem, 2018).
Active and inactive are the calls of the source.

Experiments:
Mus musculus [1] = assay: Toxicity in C57BL/6J mouse assessed as effect on behavior at 30 mg/kg administered daily via oral gavage for 3 months; format: organism-based; details: in vivo
Summary of the method: (§1)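 Long-term safety study in C57BL/6J mice, 20 male and 20 female, sorted by gender, blood glucose and body weight into four groups (n = 10 each). Treated groups of each sex got 30.0 mg/kg daily by oral gavage in soybean vehicle. Vehicle groups got an equal volume of soybean. Dosing ran three months, with behavior, survival, body weight, blood glucose, liver function and organ coefficients recorded.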

Mus musculus [2] = assay: Toxicity in C57BL/6J mouse assessed as effect on body weight at 30 mg/kg administered daily via oral gavage for 3 months; format: organism-based; details: in vivo; summary of the method: as §1
Mus musculus [3] = assay: Toxicity in C57BL/6J mouse assessed as effect on survival at 30 mg/kg administered daily via oral gavage for 3 months; format: organism-based; details: in vivo; summary of the method: as §1
[4] = AUC (0 to infinity) in Sprague-Dawley rat at 2 mg/kg, po; format: ADME, organism-based; parameters: dose 2 mg/kg, route oral, time infinity; details: in vivo
Summary of the method: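 Male Sprague-Dawley rats (n = 6, 0.21–0.23 kg), single oral dose 2.0 mg/kg. Orbital blood sampled 0–16 h into heparinized tubes. Plasma was protein-precipitated with methanol, with internal standard added. Quantified by UPLC-ESI(+)-QTOF-MS in SIM mode on a C18 column with a methanol/0.3% formic acid water gradient. Linear range 0.54–107 ng/ml.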

Mus musculus [5] = assay: Antiobesity activity in ob/ob mouse assessed as reduction in weight gain at 3 mg/kg administered daily via oral gavage for 31 days relative to vehicle-treated control; format: functional; parameters: scale not given: the % may be the effect or the level left
Summary of the method: (§2)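 Male ob/ob mice, n = 10 per group, grouped by blood glucose and body weight. Daily gavage at 0.3, 1.0 or 3.0 mg/kg in soybean vehicle, with soybean vehicle controls and C57BL/6J controls. Body weight, cumulative food intake, LEE index, fat mass and lean mass recorded. Mean ± SEM, one-way ANOVA with Tukey test.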

Mus musculus [6] = assay: Antiobesity activity in ob/ob mouse assessed as reduction in LEE index at 3 mg/kg administered daily via oral gavage for 31 days relative to vehicle-treated control; format: functional, organism-based; summary of the method: as §2
Mus musculus [7] = assay: Hypoglycemic activity in ob/ob mouse assessed as decrease in blood glucose AUC at 0.3 to 3 mg/kg administered daily via oral gavage for 25 days by OGTT; format: functional, organism-based
Summary of the method: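 Male ob/ob or high-fat-diet C57BL/6J mice dosed daily by gavage at 0.3–3.0 mg/kg. OGTT: glucose 2 g/kg orally after overnight fast. ITT: insulin 0.6 U/kg i.p. after 4 h fast. Glucometer readings at 0, 40, 80 and 120 min; AUC computed from the curves.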

Mus musculus [8] = assay: Hypolipidemic activity in ob/ob mouse assessed as decrease in size of adipocytes in white adipose tissue at 3 mg/kg administered daily via oral gavage for 31 days by hematoxylin-eosin staining-based microscopic method; format: functional, organism-based
Summary of the method: (§3)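 Male ob/ob mice dosed by gavage (soybean vehicle); liver and abdominal white adipose tissue fixed in 10% formaldehyde-PBS pH 7.4, paraffin-embedded, sectioned, stained with H&E, Oil Red O or sirius red, and examined by light microscopy.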

Mus musculus [9] = assay: Hypolipidemic activity in ob/ob mouse assessed as decrease in liver total cholesterol levels at 0.3 to 3 mg/kg administered daily via oral gavage for 31 days; format: functional, organism-based
Mus musculus [10] = assay: Hypolipidemic activity in ob/ob mouse assessed as decrease in liver LDL-C levels at 0.3 to 3 mg/kg administered daily via oral gavage for 31 days; format: functional, organism-based
Mus musculus [11] = assay: Hypolipidemic activity in ob/ob mouse assessed as decrease in serum ALT levels at 0.3 to 3 mg/kg administered daily via oral gavage for 31 days; format: functional, organism-based
Mus musculus [12] = assay: Hypolipidemic activity in ob/ob mouse assessed as decrease in hepatocyte ballooning at 3 mg/kg administered daily via oral gavage for 31 days by oil red O staining-based microscopic method; format: functional, organism-based; summary of the method: as §3
Mus musculus [13] = assay: Hypolipidemic activity in ob/ob mouse assessed as decrease in fat deposition in liver at 3 mg/kg administered daily via oral gavage for 31 days by […] staining-based microscopic method; format: functional, organism-based; summary of the method: as §3
Mus musculus [14] = assay: Antifibrotic activity in ob/ob mouse assessed as decrease in TGF-beta1 expression in liver at 3 mg/kg administered daily via oral gavage for 31 days by immunohistochemical staining-based microscopic method; format: functional, organism-based
Prevotella = assay: Decrease in Prevotella levels in cecum of ob/ob mouse at 3 mg/kg administered daily via oral gavage for 31 days by 16S rRNA gene high-throughput sequencing method; format: functional, organism-based
Summary of the method: (§4)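 Male ob/ob mice dosed daily by gavage at 1.0 or 3.0 mg/kg, compared with vehicle group. DNA extracted from about 150 mg caecum contents. 16S rRNA V3–V4 region amplified and sequenced on Illumina HiSeq PE250. Community compared by NMDS/MRPP; discriminant taxa identified by LEfSe.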

Selenomonas = assay: Decrease in Selenomonas levels in cecum of ob/ob mouse at 3 mg/kg administered daily via oral gavage for 31 days by 16S rRNA gene high-throughput sequencing method; format: functional, organism-based; summary of the method: as §4
Alistipes = assay: Decrease in Alistipes levels in cecum of ob/ob mouse at 3 mg/kg administered daily via oral gavage for 31 days by 16S rRNA gene high-throughput sequencing method; format: functional, organism-based; summary of the method: as §4
Mus musculus [15] = assay: Reduction of liver TNF-alpha levels in ob/ob mouse at 3 mg/kg administered daily via oral gavage for 31 days by DAPI staining/immunofluorescence-based confocal microscopic method; format: functional, organism-based
Summary of the method: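 Liver from ob/ob mice dosed at 3.0 mg/kg by gavage; tissue methanol-fixed, blocked in PBS with 5% BSA, stained with anti-TNFα (1:200) and Alexa Fluor 610 secondary (1:250), nuclei with DAPI; confocal imaging, per-cell TNFα expression quantified.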

Mus musculus [16] = assay: Upregulation of Il10 mRNA expression in ob/ob mouse ileum at 3 mg/kg administered daily via oral gavage for 31 days by RNA-seq analysis; format: functional, organism-based
Mus musculus [17] = assay: Upregulation of Muc-1 mRNA expression in ob/ob mouse ileum at 3 mg/kg administered daily via oral gavage for 31 days by RNA-seq analysis; format: functional, organism-based
Mus musculus [18] = assay: Downregulation of Nos2 mRNA expression in ob/ob mouse ileum at 3 mg/kg administered daily via oral gavage for 31 days by RNA-seq analysis; format: functional, organism-based
Mus musculus [19] = assay: Hypoglycemic activity in antibiotic-treated ob/ob mouse assessed as decrease in fasting blood glucose levels at 3 mg/kg administered daily via oral gavage for 3 weeks; format: functional, organism-based
Summary of the method: (§5)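 Male ob/ob mice pretreated three weeks with ampicillin (1 g/L), vancomycin, neomycin, gentamycin and erythromycin. Groups of n = 8 given 3.0 mg/kg/day orally in soybean vehicle versus vehicle. Plasma and hepatic lipids, fasting glucose, OGTT (glucose 2 g/kg after overnight fast) and HbA1c measured.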

Mus musculus [20] = assay: Hypoglycemic activity in antibiotic-treated ob/ob mouse assessed as decrease in blood glucose AUC at 3 mg/kg administered daily via oral gavage for 3 weeks by OGTT; format: functional, organism-based; summary of the method: as §5
Mus musculus [21] = assay: Hypolipidemic activity in antibiotic-treated ob/ob mouse assessed as decrease in plasma LDL-C levels at 3 mg/kg administered daily via oral gavage for 3 weeks; format: functional, organism-based; summary of the method: as §5
Mus musculus [22] = assay: Hypolipidemic activity in antibiotic-treated ob/ob mouse assessed as decrease in hepatic LDL-C levels at 3 mg/kg administered daily via oral gavage for 3 weeks; format: functional, organism-based; summary of the method: as §5
Mus musculus [23] = assay: Hypolipidemic activity in antibiotic-treated ob/ob mouse assessed as decrease in hepatic free fatty acid levels at 3 mg/kg administered daily via oral gavage for 3 weeks; format: functional, organism-based; summary of the method: as §5

CC(C)=CCC/C(C)=C/CCC1=C[C@H](c2ccc(C(C)(C)C)cc2)OC1=O
68%: Activity (Mus musculus [5])
Non-Toxic: Activity (Mus musculus [1]) | Activity (Mus musculus [2]) | Activity (Mus musculus [3])
inactive: Activity (Mus musculus [19]) | Activity (Mus musculus [20]) | Activity (Mus musculus [21]) | Activity (Mus musculus [22]) | Activity (Mus musculus [23])
280 ng·h/mL: AUC(0-inf) [4]
active: Activity (Mus musculus [6]) | Activity (Mus musculus [7]) | Activity (Mus musculus [8]) | Activity (Mus musculus [9]) | Activity (Mus musculus [10]) | Activity (Mus musculus [11]) | Activity (Mus musculus [12]) | Activity (Mus musculus [13]) | Activity (Mus musculus [14]) | Activity (Prevotella) | Activity (Selenomonas) | Activity (Alistipes) | Activity (Mus musculus [15]) | Activity (Mus musculus [16]) | Activity (Mus musculus [17]) | Activity (Mus musculus [18])
